Active and inactive are the calls of the source. No cut-off for these calls is given here.
Assays:
[1] = tested on: Jurkat; assay: Cell cycle arrest in human Jurkat E6-1 cells assessed as accumulation at S phase at 25 uM after 24 hrs by FACS flow cytometry; assay type: functional
How it was run: (§1)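 Jurkat E6 cells grown in RPMI 1640 with 10% FBS at 37 °C, 5% CO2. Compounds were serially diluted in medium starting 50% above the M21 IC50. 4.0 × 10^5 cells were exposed for 24 h, then washed and spiked with chicken red blood cells as internal standard. Cells were fixed in ice-cold ethanol, stained with 1 μg/mL DAPI on ice for 1 h, and phase distribution was read by flow cytometry. The control was 0.5% DMSO.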

[2] = tested on: Jurkat; assay: Cell cycle arrest in human Jurkat E6-1 cells assessed as accumulation at G2/M phase at 25 uM after 24 hrs by FACS flow cytometry; assay type: functional; how it was run: as §1
[3] = tested on: HT-29; assay: Cytotoxicity against human HT-29 cells after 48 hrs by SRB assay; assay type: functional, cell-based; settings: HT-29, 48 h
How it was run: (§2)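 NCI sulforhodamine B protocol. Cells were grown in high-glucose DMEM with 5% FBS and seeded per well at 4 × 10^3 (HT-29), 3.5 × 10^3 (M21) or 3 × 10^3 (MCF-7), then allowed 24 h to attach. Serial dilutions from 200 μM to 780 nM final were applied in DMSO <0.5% for 48 h. Cells were fixed with cold TCA (10% final) and stained with SRB, with absorbance read at 530–568 nm. Growth inhibition was computed against day-0 plates, giving the 50% inhibitory concentration. At least two experiments in triplicate, CV <10%.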

[4] = tested on: MCF7; assay: Cytotoxicity against human MCF7 cells after 48 hrs by SRB assay; assay type: functional, cell-based; settings: MCF7, 48 h; how it was run: as §2
[5] = tested on: M21; assay: Cytotoxicity against human M21 cells after 48 hrs by SRB assay; assay type: functional, cell-based; settings: M21, 48 h; how it was run: as §2
[6] = tested on: Jurkat; assay: Cell cycle arrest in human Jurkat E6-1 cells assessed as accumulation at G0/G1 phase at 25 uM after 24 hrs by FACS flow cytometry; assay type: functional
How it was run: (§3)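 Jurkat E6 cells cultured in RPMI 1640 with 10% FBS at 37 °C, 5% CO2. Compounds serially diluted in medium, starting 50% above the M21 IC50. 4.0 × 10^5 cells were exposed for 24 h. Cells were washed with PBS, chicken red blood cells added as internal standard, and fixed in ice-cold EtOH. After 1 h on ice in PBS with 1 μg/mL DAPI, phase distribution was read by flow cytometry. DMSO-treated cells served as control.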

[7] = tested on: Jurkat; assay: Cell cycle arrest in human Jurkat E6-1 cells assessed as accumulation at S phase at 15 uM after 24 hrs by FACS flow cytometry; assay type: functional; how it was run: as §1
[8] = tested on: Jurkat; assay: Cell cycle arrest in human Jurkat E6-1 cells assessed as accumulation at G2/M phase at 15 uM after 24 hrs by FACS flow cytometry; assay type: functional; how it was run: as §3
[9] = tested on: M21; assay: Induction of DNA damage response in human M21 cells assessed as phosphorylation of H2AX into gammaH2AX at IC50 after 24 hrs by DAPI staining-based immunofluorescence assay; assay type: functional, cell-based
How it was run: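 M21 cells (1 × 10^5) on fibronectin-coated coverslips, grown 24 h, then exposed to agent for 24 h at 37 °C; 0.5% DMSO control. Fixed with 3.7% formaldehyde and permeabilized with 0.1% saponin/3% BSA. Probed with mouse anti-H2AX pS139 antibody for 2 h at room temperature. Nuclei counterstained with DAPI; nuclear γH2AX foci viewed by epifluorescence microscopy.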

[10] = Toxicity in fertilized chicken embryo assessed as mortality rate at 30 ug per egg, iv administered on day 11 measured on day 17 by CAM assay; assay type: organism-based, Gallus gallus; settings: in vivo, read-out: Activity
How it was run: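 Fertilized chicken eggs grafted on the CAM with HT-1080 cells (3.5 × 105/egg) received a 100 μL intravenous injection under the CAM on day 11. The drug was diluted in Cremophor EL/99% ethanol/PBS (1/1/14 v/v). Groups held 10–12 eggs and were incubated until day 17, when dead embryos and signs of toxicity were counted per group.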

[11] = tested on: HT-1080; assay: Antitumor activity against human HT1080 cells xenografted in chicken chorioallantoic membrane assessed as inhibition of tumor growth at 30 ug per egg, iv administered on day 11 measured on day 17 by CAM assay; assay type: functional
How it was run: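 HT-1080 fibrosarcoma cells (3.5 × 105/egg) were applied onto freshly exposed CAM of fertilized chicken eggs. On day 11, drug from a DMSO stock was diluted in Cremophor EL/99% ethanol/PBS (1/1/14 v/v) and 100 μL was injected into a vein under the CAM. Groups of 10–12 eggs were kept to day 17, embryos were euthanized at 4 °C for ≥4 h, and tumor wet weight was recorded.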

[12] = tested on: Jurkat; assay: Cell cycle arrest in human Jurkat E6-1 cells assessed as accumulation at G0/G1 phase at 15 uM after 24 hrs by FACS flow cytometry; assay type: functional; how it was run: as §3
[13] = tested on: Jurkat; assay: Cell cycle arrest in human Jurkat E6-1 cells assessed as accumulation at G0/G1 phase at 40 uM after 24 hrs by FACS flow cytometry; assay type: functional; how it was run: as §3
[14] = tested on: Jurkat; assay: Cell cycle arrest in human Jurkat E6-1 cells assessed as accumulation at S phase at 40 uM after 24 hrs by FACS flow cytometry; assay type: functional
How it was run: (§4)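 Jurkat E6 T-lymphoblasts in RPMI 1640 with 10% FBS, 37 °C, 5% CO2. […] Chicken red blood cells were added as internal standard. Cells were fixed in ice-cold EtOH and stained with 1 μg/mL DAPI on ice for 1 h before flow cytometry of phase distribution. Vehicle control was 0.5% DMSO.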

[15] = tested on: Jurkat; assay: Cell cycle arrest in human Jurkat E6-1 cells assessed as accumulation at G2/M phase at 40 uM after 24 hrs by FACS flow cytometry; assay type: functional; how it was run: as §1
[16] = tested on: Jurkat; assay: Cell cycle arrest in human Jurkat E6-1 cells assessed as accumulation at G2/M phase at 31 uM after 24 hrs by FACS flow cytometry; assay type: functional; how it was run: as §1
[17] = tested on: Jurkat; assay: Cell cycle arrest in human Jurkat E6-1 cells assessed as accumulation at S phase at 31 uM after 24 hrs by FACS flow cytometry; assay type: functional; how it was run: as §4
[18] = tested on: Jurkat; assay: Cell cycle arrest in human Jurkat E6-1 cells assessed as accumulation at G0/G1 phase at 31 uM after 24 hrs by FACS flow cytometry; assay type: functional; how it was run: as §3
[19] = tested on: Jurkat; assay: Cell cycle arrest in human Jurkat E6-1 cells assessed as accumulation at G0/G1 phase at 14 uM after 24 hrs by FACS flow cytometry; assay type: functional; how it was run: as §3
[20] = tested on: Jurkat; assay: Cell cycle arrest in human Jurkat E6-1 cells assessed as accumulation at S phase at 14 uM after 24 hrs by FACS flow cytometry; assay type: functional; how it was run: as §1
[21] = tested on: Jurkat; assay: Cell cycle arrest in human Jurkat E6-1 cells assessed as accumulation at G2/M phase at 14 uM after 24 hrs by FACS flow cytometry; assay type: functional; how it was run: as §3
[22] = tested on: Jurkat; assay: Cell cycle arrest in human Jurkat E6-1 cells assessed as accumulation at G0/G1 phase at 12 uM after 24 hrs by FACS flow cytometry; assay type: functional; how it was run: as §3
[23] = tested on: Jurkat; assay: Cell cycle arrest in human Jurkat E6-1 cells assessed as accumulation at S phase at 12 uM after 24 hrs by FACS flow cytometry; assay type: functional; how it was run: as §1
[24] = tested on: Jurkat; assay: Cell cycle arrest in human Jurkat E6-1 cells assessed as accumulation at G2/M phase at 12 uM after 24 hrs by FACS flow cytometry; assay type: functional; how it was run: as §3
[25] = tested on: Jurkat; assay: Cell cycle arrest in human Jurkat E6-1 cells assessed as accumulation at S phase at 32 uM after 24 hrs by FACS flow cytometry; assay type: functional; how it was run: as §4
[26] = tested on: Jurkat; assay: Cell cycle arrest in human Jurkat E6-1 cells assessed as accumulation at G2/M phase at 32 uM after 24 hrs by FACS flow cytometry; assay type: functional; how it was run: as §1
[27] = tested on: Jurkat; assay: Cell cycle arrest in human Jurkat E6-1 cells assessed as accumulation at G0/G1 phase at 32 uM after 24 hrs by FACS flow cytometry; assay type: functional; how it was run: as §3
[28] = tested on: Jurkat; assay: Cell cycle arrest in human Jurkat E6-1 cells assessed as accumulation at S phase at 48 uM after 24 hrs by FACS flow cytometry; assay type: functional; how it was run: as §4
[29] = tested on: Jurkat; assay: Cell cycle arrest in human Jurkat E6-1 cells assessed as accumulation at G2/M phase at 48 uM after 24 hrs by FACS flow cytometry; assay type: functional; how it was run: as §1
[30] = tested on: Jurkat; assay: Cell cycle arrest in human Jurkat E6-1 cells assessed as accumulation at G0/G1 phase at 48 uM after 24 hrs by FACS flow cytometry; assay type: functional; how it was run: as §3

In the case of `Cc1ccccc1NS(=O)(=O)c1cccc(NC(=O)NCCCCl)c1`, the Activity [1] is reported as 38%, the Activity [2] is reported as 17% and the IC50 [3] is reported as 42 µM. The IC50 [4] was 52 µM, the IC50 [5] was 60 µM and the Activity [6] was 45%.
For `CCc1ccccc1OS(=O)(=O)c1ccc(NC(=O)NCCCCl)cc1`, the Activity [7] was 63%, the Activity [8] was 11% and the Activity [9] was “Active”. The IC50 [5] was 15 µM, the mortality at 6 days [10] was 0% and the TGI [11] was 68%. It also gave an Activity [12] of 26%.
For `CCNC(=O)Nc1cccc(S(=O)(=O)Oc2ccccc2C)c1`, the Activity [9] was “Active”, the Activity [13] was 25% and the Activity [14] was 60%. For the same compound, the IC50 [3] was 44 µM, the IC50 [4] was 55 µM and the IC50 [5] was 51 µM. The Activity [15] was 15%.
For `O=C(NCCCCl)Nc1ccc(S(=O)(=O)Oc2ccc(O)cc2)cc1`, the Activity [16] was 12%, the Activity [9] was “Active” and the IC50 [3] was 50 µM. It also gave an IC50 [4] of 51 µM, an IC50 [5] of 47 µM and an Activity [17] of 65%. The Activity [18] was 23%.
`CCCc1ccccc1OS(=O)(=O)c1cccc(NC(=O)NCCCCl)c1` showed an Activity [19] of 52%, an Activity [20] of 39% and an IC50 [3] of 14 µM. The IC50 [4] was 14 µM, the IC50 [5] was 15 µM and the Activity [21] was 9%.
In the case of `CCNC(=O)Nc1cccc(S(=O)(=O)Oc2ccccc2CC)c1`, the Activity [9] is reported as “Active”, the Activity [22] is reported as 26% and the IC50 [3] is reported as 33 µM. For the same compound, the Activity [23] was 63%, the IC50 [5] was 30 µM and the Activity [24] was 11%.
Compound `CCNC(=O)Nc1cccc(S(=O)(=O)Oc2ccc(O)cc2)c1` has an Activity [25] of 39%, an IC50 [3] of 75 µM and an IC50 [4] of 64 µM. The IC50 [5] was 42 µM, the Activity [26] was 18% and the Activity [27] was 43%.
With `Cc1ccccc1NS(=O)(=O)c1ccc(NC(=O)NCCCl)cc1` the Activity [28] was 35%, the Activity [29] was 20% and the IC50 [3] was 55 µM. The Activity [30] was 45% and the IC50 [5] was 63 µM.

Source: ChEMBL document CHEMBL2163200, “Synthesis, biological evaluation, and structure-activity relationships of novel substituted N-phenyl ureidobenzenesulfonate derivatives blocking cell cycle progression in S-phase and inducing DNA double-strand breaks” (J Med Chem, 2012)
